“And” between values parts separate entries of the source, which are not always exact repeats. Identical values can stand only once.
Tested on: U2OS
Assay: Multiplex assay against U2OS
Assay type: toxicity, cell-based
Details: human
Summary of the method: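 Per cents of healthy-nucleus cells form the tubulin, mitochondrial-mass and membrane-permeability phenotype values. Live cells were stained at seeding with Hoechst33342, BioTracker Green Microtubule Cytoskeleton Dye, MitoTracker Red and Annexin V Alexa Fluor 680. After compound addition they were imaged on a CQ1 microscope at 37°C and 5% CO2, and CellPathfinder machine-learning gating split them into Hoechst high-intensity objects or normal cells, normal cells into healthy, pyknosed or fragmented nuclei, and pyknosed cells into mitotic or apoptotic.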

[1] = 12 h, 1 µM, compound concentration 1 uM, replicate 1
[2] = 12 h, 1 µM, compound concentration 1 uM, replicate 2
[3] = 12 h, 10 µM, compound concentration 10 uM, replicate 1
[4] = 12 h, 10 µM, compound concentration 10 uM, replicate 2
[5] = 24 h, 1 µM, compound concentration 1 uM, replicate 1
[6] = 24 h, 1 µM, compound concentration 1 uM, replicate 2
[7] = 24 h, 10 µM, compound concentration 10 uM, replicate 1
[8] = 24 h, 10 µM, compound concentration 10 uM, replicate 2
[9] = 48 h, 1 µM, compound concentration 1 uM, replicate 1
[10] = 48 h, 1 µM, compound concentration 1 uM, replicate 2
[11] = 48 h, 10 µM, compound concentration 10 uM, replicate 1
[12] = 48 h, 10 µM, compound concentration 10 uM, replicate 2

Question: Which results are given for `O=C(NCCCC1CCCCC1)c1ccc(CNC(=O)c2cnn(-c3ccccc3)c2C(F)(F)F)cc1` [SR-321]?
Answer: Population Apoptotic (%) [1]: 37% [middle of 4 runs]; Population Healthy Nuclei (%) [1]: 74% and 91%; Population Hoechst High Intensity Objects (%) [1]: 6% and 9% and 5%; Population Membrane Permeable-Phenotype (%) [1]: 9% and 7%; Population Mitotic Cells (%) [1]: 66% [middle of 4 runs]; Population Normal (%) [1]: 93% and 90% and 94%; Population Pyknosed Nuclei (%) [1]: 14% and 13% and 7%; Population Tubulin-Different-Phenotype (%) [1]: 15% and 16% and 35%; Total Cell Count [1]: 181 [middle of 4 runs]; Population Healthy Nuclei (%) [2]: 89% and 53% and 83% and 88%; Population Hoechst High Intensity Objects (%) [2]: 8% and 21% and 7%; Population Membrane Permeable-Phenotype (%) [2]: 14% and 0% and 12%; Population Normal (%) [2]: 91% and 78% and 92%; Population Pyknosed Nuclei (%) [2]: 5% and 6%; Population Tubulin-Different-Phenotype (%) [2]: 20% and 26%; Total Cell Count [2]: 89 [middle of 4 runs]; Population Apoptotic (%) [3]: 40% and 31% and 41%; Population Fragmented Nuclei (%) [3]: 9% [middle of 4 runs]; Population Healthy Nuclei (%) [3]: 71% and 80% and 75% and 86%; Population Hoechst High Intensity Objects (%) [3]: 2% and 4% and 6%; Population Mitochondria Different-Phenotype (%) [3]: 24% and 25% and 20%; Population Mitotic Cells (%) [3]: 60% and 68% and 58%; Population Normal (%) [3]: 97% and 95% and 93%; Population Pyknosed Nuclei (%) [3]: 14% [middle of 4 runs]; Population Tubulin-Different-Phenotype (%) [3]: 15% [middle of 4 runs]; Total Cell Count [3]: 197 [middle of 4 runs]; Population Healthy Nuclei (%) [4]: 66% and 69%; Population Membrane Permeable-Phenotype (%) [4]: 5% and 0% and 11%; Population Mitotic Cells (%) [4]: 80% and 50% and 81% and 88%; Population Normal (%) [4]: 73% and 94% and 91% and 92%; Total Cell Count [4]: 117 [middle of 4 runs]; Population Apoptotic (%) [5]: 40% and 45% and 15%; Population Fragmented Nuclei (%) [5]: 8% [middle of 4 runs]; Population Healthy Nuclei (%) [5]: 85% and 81% and 79% and 91%; Population Membrane Permeable-Phenotype (%) [5]: 8% and 5% and 10%; Population Mitotic Cells (%) [5]: 60% and 54% and 84%; Population Normal (%) [5]: 94% and 96% and 98%; Population Pyknosed Nuclei (%) [5]: 7% and 9% and 8%; Population Tubulin-Different-Phenotype (%) [5]: 19% [middle of 4 runs]; Total Cell Count [5]: 233 [middle of 4 runs]; Population Healthy Nuclei (%) [6]: 66% and 82% and 74% and 94%; Population Membrane Permeable-Phenotype (%) [6]: 4% and 3% and 0% and 7%; Population Mitochondria Different-Phenotype (%) [6]: 19% [middle of 4 runs]; Population Mitotic Cells (%) [6]: 100% and 40%; Population Normal (%) [6]: 85% and 95% and 89% and 97%; Population Tubulin-Different-Phenotype (%) [6]: 30% and 22%; Total Cell Count [6]: 88 [middle of 4 runs]; Population Apoptotic (%) [7]: 44% and 36% and 21%; Population Healthy Nuclei (%) [7]: 71% and 75% and 74% and 89%; Population Hoechst High Intensity Objects (%) [7]: 2% and 4%; Population Membrane Permeable-Phenotype (%) [7]: 5% [middle of 4 runs]; Population Mitochondria Different-Phenotype (%) [7]: 19% and 17%; Population Mitotic Cells (%) [7]: 55% and 63% and 78%; Population Normal (%) [7]: 97% and 95%; Population Pyknosed Nuclei (%) [7]: 15% and 16% and 6%; Population Tubulin-Different-Phenotype (%) [7]: 12% [middle of 4 runs]; Total Cell Count [7]: 232 [middle of 4 runs]; Population Healthy Nuclei (%) [8]: 67% and 65% and 86%; Population Mitotic Cells (%) [8]: 50% and 66% and 88%; Population Normal (%) [8]: 93% and 81% and 92% and 96%; Population Pyknosed Nuclei (%) [8]: 11% and 14%; Total Cell Count [8]: 124 [middle of 4 runs]; Population Apoptotic (%) [9]: 33% and 45% and 47%; Population Fragmented Nuclei (%) [9]: 5% and 9%; Population Healthy Nuclei (%) [9]: 88% and 86%; Population Hoechst High Intensity Objects (%) [9]: 1%; Population Membrane Permeable-Phenotype (%) [9]: 2%; Population Mitochondria Different-Phenotype (%) [9]: 11% and 8%; Population Mitotic Cells (%) [9]: 66% and 54% and 52%; Population Normal (%) [9]: 98%; Population Pyknosed Nuclei (%) [9]: 7%; Population Tubulin-Different-Phenotype (%) [9]: 23% and 19%; Total Cell Count [9]: 217 and 382 and 367; Population Fragmented Nuclei (%) [10]: 4% and 7% and 6%; Population Healthy Nuclei (%) [10]: 85% and 87%; Population Hoechst High Intensity Objects (%) [10]: 6% and 3% and 8%; Population Membrane Permeable-Phenotype (%) [10]: 6% and 5% and 4%; Population Mitochondria Different-Phenotype (%) [10]: 18% and 10% and 15%; Population Normal (%) [10]: 93% and 96% and 92%; Population Pyknosed Nuclei (%) [10]: 10% and 4% and 6%; Population Tubulin-Different-Phenotype (%) [10]: 42% and 18% and 27%; Total Cell Count [10]: 118 and 104 and 109; Population Apoptotic (%) [11]: 50% and 43% and 45%; Population Fragmented Nuclei (%) [11]: 9% and 10% and 8%; Population Healthy Nuclei (%) [11]: 72% and 74% and 78%; Population Hoechst High Intensity Objects (%) [11]: 3% and 2%; Population Membrane Permeable-Phenotype (%) [11]: 3% and 2%; Population Mitochondria Different-Phenotype (%) [11]: 16% and 11% and 7%; Population Mitotic Cells (%) [11]: 49% and 56% and 54%; Population Normal (%) [11]: 96% and 97%; Population Pyknosed Nuclei (%) [11]: 18% and 14% and 13%; Population Tubulin-Different-Phenotype (%) [11]: 10% and 4% and 12%; Total Cell Count [11]: 425 and 284 and 300; Population Apoptotic (%) [12]: 61% and 60% and 57%; Population Fragmented Nuclei (%) [12]: 18% and 16% and 20%; Population Healthy Nuclei (%) [12]: 61% and 77% and 62%; Population Membrane Permeable-Phenotype (%) [12]: 12% and 6% and 5%; Population Mitochondria Different-Phenotype (%) [12]: 24% and 22% and 17%; Population Mitotic Cells (%) [12]: 38% and 40% and 42%; Population Normal (%) [12]: 82% and 94% and 91%; Population Tubulin-Different-Phenotype (%) [12]: 16% and 15% and 17%; Total Cell Count [12]: 125 and 91 and 127

Source: ChEMBL document CHEMBL4689842, “EUbOPEN Chemogenomics Library wave 1” (2021)
